Test results from ChEMBL document CHEMBL5038600, “Discovery of M-1121 as an Orally Active Covalent Inhibitor of Menin-MLL Interaction Capable of Achieving Complete and Long-Lasting Tumor Regression” (J Med Chem, 2021).

What was measured:
MOLM-13 = assay: Anti-proliferative activity against human MOLM-13 cells harboring MLL/AF9 fusion protein assessed as cell growth inhibition measured after 4 days by Cell Titre Glo Luminescent Cell viability assay; assay type: functional, cell-based; conditions: MOLM-13, 96 h
Menin = molecular target: T1, Menin (Homo sapiens, UniProt O00255); assay: Binding affinity to menin (unknown origin) incubated for 1 hr by fluorescence polarization-based competitive binding assay
T1 sequence (O00255 whole entry): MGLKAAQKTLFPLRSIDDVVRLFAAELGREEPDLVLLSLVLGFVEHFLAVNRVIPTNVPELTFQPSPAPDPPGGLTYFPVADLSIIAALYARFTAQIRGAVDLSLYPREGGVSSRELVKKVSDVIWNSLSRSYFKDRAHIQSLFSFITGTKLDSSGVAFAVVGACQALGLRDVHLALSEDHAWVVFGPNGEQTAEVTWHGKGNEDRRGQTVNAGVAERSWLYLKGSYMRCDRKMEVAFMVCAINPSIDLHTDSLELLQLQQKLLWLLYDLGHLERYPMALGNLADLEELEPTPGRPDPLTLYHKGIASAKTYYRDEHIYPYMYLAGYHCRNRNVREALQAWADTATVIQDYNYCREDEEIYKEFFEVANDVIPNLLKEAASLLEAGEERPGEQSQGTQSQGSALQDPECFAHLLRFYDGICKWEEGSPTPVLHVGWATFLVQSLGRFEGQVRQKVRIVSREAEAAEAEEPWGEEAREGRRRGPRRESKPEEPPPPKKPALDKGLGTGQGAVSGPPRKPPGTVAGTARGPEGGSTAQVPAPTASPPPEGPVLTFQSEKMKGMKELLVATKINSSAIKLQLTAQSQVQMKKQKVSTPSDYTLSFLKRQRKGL

Menin (Homo sapiens) [1] = molecular target: T2, Menin (Homo sapiens) (UniProt O00255); assay: Binding affinity to recombinant human menin protein assessed as covalent complex formation incubated for 30 mins by LC/MS analysis; parameters: concentration or dose not given beside the values
T2 sequence (whole entry): T1 sequence (O00255 whole entry)

Menin (Homo sapiens) [2] = molecular target: T2, Menin (Homo sapiens); assay: Binding affinity to recombinant human menin protein assessed as covalent complex formation measured after overnight incubation by LC/MS analysis; parameters: concentration or dose not given beside the values
MV4-11 = assay: Anti-proliferative activity against human MV4-11 cells harboring MLL/AF4 fusion protein assessed as cell growth inhibition measured after 4 days by Cell Titre Glo Luminescent Cell viability assay; assay type: functional, cell-based; conditions: MV4-11, 96 h
Menin (Homo sapiens) [3] = molecular target: T2, Menin (Homo sapiens); assay: Binding affinity to recombinant human menin protein assessed as covalent complex formation incubated for 1 hrs by LC/MS analysis; parameters: concentration or dose not given beside the values
Method in brief: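 Menin (25 mg/mL in 25 mM Tris pH 8.0, 150 mM NaCl, 5 mM DTT) incubated with compound at a 1:1.2 protein:compound molar ratio for 1 h or overnight at 4 °C. Diluted to 1 mg/mL, then reverse-phase C4 LC with a 5–100% MeCN/0.2% formic acid gradient and Q-TOF mass spectrometry to detect the covalent adduct.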

Menin (Homo sapiens) [4] = molecular target: T2, Menin (Homo sapiens); assay: Binding affinity to recombinant human menin protein assessed as covalent complex formation incubated for 10 mins by LC/MS analysis; parameters: concentration or dose not given beside the values
[5] = Plasma concentration in mouse at 25 mg/kg, po measured after 3 hrs; assay type: ADME, organism-based
Method in brief: (§1)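 Mice given a single oral dose of 25 mg/kg; plasma concentrations sampled at 1, 3 and 6 h post-dose.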

[6] = Plasma concentration in mouse at 25 mg/kg, po measured after 1 hr; assay type: ADME, organism-based; method in brief: as §1
[7] = Plasma concentration in mouse at 25 mg/kg, po measured after 6 hrs; assay type: ADME, organism-based; method in brief: as §1

SMILES	IC50 (MOLM-13)	IC50 (Menin)	Activity (Menin (Homo sapiens) [1])	Activity (Menin (Homo sapiens) [2])	IC50 (MV4-11)	Activity (Menin (Homo sapiens) [3])	Activity (Menin (Homo sapiens) [4])	concentration at 3 h [5]	concentration at 1 h [6]	concentration at 6 h [7]
COC(=O)N[C@H]1CCC[C@@H]1[C@](CN1CCC1)(c1cccc(F)c1)C1CCN(CC2(OC)CN(c3ccc(S(=O)(=O)C4CN(C(=O)/C=C/CN(C)C)C4)cc3)C2)CC1	49.7 nM	2.7 nM	83.4%	90.9%	2.3 nM	85.4%	36.9%	–	–	–
COC(=O)N[C@H]1CCC[C@@H]1[C@](CN1CCC1)(c1cccc(F)c1)C1CCN(CC2(OC)CN(c3ccc(S(=O)(=O)C4CC4)cc3)C2)CC1	–	–	–	–	–	–	–	5750 ng/mL	8260 ng/mL	2200 ng/mL
C=CC(=O)N1CC(S(=O)(=O)c2ccc(N3CC(CN4CCC([C@@](CN5CCC5)(c5cccc(F)c5)[C@H]5CCC[C@@H]5NC(=O)OC)CC4)(OC)C3)cc2)C1	402 nM	–	40.9%	81.5%	112 nM	59.4%	24.1%	–	–	–
C=CC(=O)N1CCC[C@H](S(=O)(=O)c2ccc(N3CC(CN4CCC([C@@](CN5CCC5)(c5cccc(F)c5)[C@H]5CCC[C@@H]5NC(=O)OC)CC4)(OC)C3)cc2)C1	196 nM	3 nM	27.9%	93.1%	77 nM	37.4%	8.8%	–	–	–
COC(=O)N[C@H]1CCC[C@@H]1[C@](CN1CCC1)(c1cccc(F)c1)C1CCN(CC2CN(c3ccc(S(=O)(=O)C4CC4)cc3)C2)CC1	–	–	–	–	–	–	–	735 ng/mL	624 ng/mL	928 ng/mL
COC(=O)N[C@H]1CCC[C@@H]1[C@](CN1CCC1)(c1cccc(F)c1)C1CCN(CC2(C(=O)OC)CN(c3ccc(S(=O)(=O)C4CC4)cc3)C2)CC1	> 10000 nM	–	–	–	> 1000 nM	–	–	–	–	–
C=CC(=O)N1CCC[C@@H](S(=O)(=O)c2ccc(N3CC(CN4CCC([C@@](CN5CCC5)(c5cccc(F)c5)[C@H]5CCC[C@@H]5NC(=O)OC)CC4)(OC)C3)cc2)C1	188 nM	3.7 nM	22.6%	90%	74 nM	40.5%	9.8%	–	–	–
COC(=O)N[C@H]1CCC[C@@H]1[C@](CN)(c1cccc(F)c1)C1CCN(CC2CN(c3ccc(S(=O)(=O)C4CC4)cc3)C2)CC1	553 nM	–	–	–	192 nM	–	–	–	–	–
C=CC(=O)N1C[C@H]2C[C@@H]1CN2S(=O)(=O)c1ccc(N2CC(CN3CCC([C@@](CN4CCC4)(c4cccc(F)c4)[C@H]4CCC[C@@H]4NC(=O)OC)CC3)(OC)C2)cc1	504 nM	–	0%	45.1%	436 nM	0%	0%	–	–	–
C=CC(=O)N1CCC(S(=O)(=O)c2ccc(N3CC(CN4CCC([C@@](CN5CCC5)(c5cccc(F)c5)[C@H]5CCC[C@@H]5NC(=O)OC)CC4)(OC)C3)cc2)CC1	594 nM	3.8 nM	0%	27%	156 nM	0%	0%	–	–	–
